Results as given in ChEMBL document CHEMBL1137508, “Pentacyclic triterpenes. Part 5: synthesis and SAR study of corosolic acid derivatives as inhibitors of glycogen phosphorylases” (Bioorg Med Chem Lett, 2007).
Active and inactive are the calls of the source. The calls are words filed in the database; no cut-off is given here.

Tests used:
Oryctolagus cuniculus = species on record: Oryctolagus cuniculus; assay: (§1) Inhibition of rabbit muscle glycogen phosphorylase a
Procedure, shortened: (§2)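 Rabbit muscle glycogen phosphorylase a activity was measured in the glycogen-synthesis direction by quantifying phosphate released from glucose-1-phosphate. Values are means of three experiments.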

[1] = as §1; set-up: species or system Oryctolagus cuniculus; procedure, shortened: as §2

| Structure (SMILES) | Activity (Oryctolagus cuniculus) | IC50 [1] |
| --- | --- | --- |
| C[C@H]1[C@H](C)CC[C@]2(C(=O)OCC(=O)O)CC[C@]3(C)C(=CC[C@@H]4[C@@]5(C)C[C@@H](O)[C@H](O)C(C)(C)[C@@H]5CC[C@]43C)[C@H]12 | inactive | – |
| C=CCOC(=O)[C@]12CC[C@@H](C)[C@H](C)[C@H]1C1=CC[C@@H]3[C@@]4(C)C[C@@H](O)[C@H](O)C(C)(C)[C@@H]4CC[C@@]3(C)[C@]1(C)CC2 | – | 91.2 µM |
| C[C@H]1[C@H](C)CC[C@]2(C(=O)OCc3ccccc3)CC[C@]3(C)C(=CC[C@@H]4[C@@]5(C)C[C@@H](O)C(=O)C(C)(C)[C@@H]5CC[C@]43C)[C@H]12 | – | 31.8 µM |
| C[C@H]1[C@H](C)CC[C@]2(C(=O)O)CC[C@]3(C)C(=CC[C@@H]4[C@@]5(C)C[C@@H](OC(=O)CCC(=O)O)[C@H](OC(=O)CCC(=O)O)C(C)(C)[C@@H]5CC[C@]43C)[C@H]12 | inactive | – |
| C[C@H]1[C@H](C)CC[C@]2(C(=O)O[C@@H]3O[C@H](CO)[C@@H](O)[C@H](O)[C@H]3O)CC[C@]3(C)C(=CC[C@@H]4[C@@]5(C)C[C@@H](O)[C@H](O)C(C)(C)[C@@H]5CC[C@]43C)[C@H]12 | – | 106 µM |
| C[C@H]1[C@H](C)CC[C@]2(C(=O)OCc3ccccc3)CC[C@]3(C)C(=CC[C@@H]4[C@@]5(C)C[C@@H]6OC6C(C)(C)[C@@H]5CC[C@]43C)[C@H]12 (single isomer, unassigned) | – | 69.5 µM |
| C[C@H]1[C@H](C)CC[C@]2(C(=O)O)CC[C@]3(C)C(=CC[C@@H]4[C@@]5(C)C[C@H](O)[C@H](O)C(C)(C)[C@@H]5CC[C@]43C)[C@H]12 | – | 116 µM |
| C[C@H]1[C@H](C)CC[C@]2(C(=O)OCc3ccccc3)CC[C@]3(C)C(=CC[C@@H]4[C@@]5(C)C[C@@H](OS(C)(=O)=O)[C@H](O)C(C)(C)[C@@H]5CC[C@]43C)[C@H]12 | – | 43.4 µM |
| CCCCCC(=O)O[C@@H]1C[C@]2(C)[C@H]3CC=C4[C@@H]5[C@@H](C)[C@H](C)CC[C@]5(C(=O)O)CC[C@@]4(C)[C@]3(C)CC[C@H]2C(C)(C)[C@H]1O | – | 3.26 µM |
| CCC(=O)O[C@@H]1C[C@]2(C)[C@H]3CC=C4[C@@H]5[C@@H](C)[C@H](C)CC[C@]5(C(=O)O)CC[C@@]4(C)[C@]3(C)CC[C@H]2C(C)(C)[C@H]1O | – | 96.7 µM |
| C[C@H]1[C@H](C)CC[C@]2(C(=O)OCn3cccn3)CC[C@]3(C)C(=CC[C@@H]4[C@@]5(C)C[C@@H](O)[C@H](O)C(C)(C)[C@@H]5CC[C@]43C)[C@H]12 | – | 62.1 µM |
| CCC(=O)O[C@@H]1C[C@]2(C)[C@H]3CC=C4[C@@H]5[C@@H](C)[C@H](C)CC[C@]5(C(=O)O)CC[C@@]4(C)[C@]3(C)CC[C@H]2C(C)(C)[C@H]1OC(=O)CC | – | 73.7 µM |
| CC(=O)O[C@@H]1C[C@]2(C)[C@H]3CC=C4[C@@H]5[C@@H](C)[C@H](C)CC[C@]5(C(=O)O)CC[C@@]4(C)[C@]3(C)CC[C@H]2C(C)(C)[C@H]1OC(C)=O | – | 35 µM |
| CCCC(=O)O[C@@H]1C[C@]2(C)[C@H]3CC=C4[C@@H]5[C@@H](C)[C@H](C)CC[C@]5(C(=O)O)CC[C@@]4(C)[C@]3(C)CC[C@H]2C(C)(C)[C@H]1O | – | 77.9 µM |
| CCCC(=O)O[C@@H]1C[C@]2(C)[C@H]3CC=C4[C@@H]5[C@@H](C)[C@H](C)CC[C@]5(C(=O)O)CC[C@@]4(C)[C@]3(C)CC[C@H]2C(C)(C)[C@H]1OC(=O)CCC | – | 78.7 µM |
| C[C@H]1[C@H](C)CC[C@]2(C(=O)OCc3ccccc3)CC[C@]3(C)C(=CC[C@@H]4[C@@]5(C)C[C@@H](O)[C@H](O)C(C)(C)[C@@H]5CC[C@]43C)[C@H]12 | – | 41.2 µM |

| Structure (SMILES) | Activity (Oryctolagus cuniculus) | IC50 [1] |
| --- | --- | --- |
| C[C@H]1[C@H](C)CC[C@]2(C(=O)OCc3ccccc3)CC[C@]3(C)C(=CC[C@@H]4[C@@]5(C)C=C(O)C(=O)C(C)(C)[C@@H]5CC[C@]43C)[C@H]12 | – | 7.31 µM |
| C[C@H]1[C@H](C)CC[C@]2(C(=O)O)CC[C@]3(C)C(=CC[C@@H]4[C@@]5(C)C[C@@H](O)[C@H](O)C(C)(C)[C@@H]5CC[C@]43C)[C@H]12 [COROSOLIC ACID] | – | 20 µM |
| COC(=O)[C@]12CC[C@@H](C)[C@H](C)[C@H]1C1=CC[C@@H]3[C@@]4(C)C[C@@H](O)[C@H](O)C(C)(C)[C@@H]4CC[C@@]3(C)[C@]1(C)CC2 [COROSOLIC ACID METHYL ESTER] | – | 33.7 µM |
| CCCOC(=O)[C@]12CC[C@@H](C)[C@H](C)[C@H]1C1=CC[C@@H]3[C@@]4(C)C[C@@H](O)[C@H](O)C(C)(C)[C@@H]4CC[C@@]3(C)[C@]1(C)CC2 | – | 82.5 µM |
| C[C@H]1[C@H](C)CC[C@]2(C(=O)OCc3ccccc3)CC[C@]3(C)C(=CC[C@@H]4[C@@]5(C)C[C@H](O)[C@H](O)C(C)(C)[C@@H]5CC[C@]43C)[C@H]12 | – | 108 µM |
| CCOC(=O)[C@]12CC[C@@H](C)[C@H](C)[C@H]1C1=CC[C@@H]3[C@@]4(C)C[C@@H](O)[C@H](O)C(C)(C)[C@@H]4CC[C@@]3(C)[C@]1(C)CC2 | – | 46.7 µM |
| CC(=O)O[C@@H]1C[C@]2(C)[C@H]3CC=C4[C@@H]5[C@@H](C)[C@H](C)CC[C@]5(C(=O)O)CC[C@@]4(C)[C@]3(C)CC[C@H]2C(C)(C)[C@H]1O | – | 37.7 µM |
| C[C@H]1[C@H](C)CC[C@]2(C(=O)O)CC[C@]3(C)C(=CC[C@@H]4[C@@]5(C)C[C@@H](O)[C@@H](O)C(C)(C)[C@@H]5CC[C@]43C)[C@H]12 [PYGENIC ACID A] | – | 212 µM |
| CC(=O)OC[C@H]1O[C@@H](OC(=O)[C@]23CC[C@@H](C)[C@H](C)[C@H]2C2=CC[C@@H]4[C@@]5(C)C[C@@H](O)[C@H](O)C(C)(C)[C@@H]5CC[C@@]4(C)[C@]2(C)CC3)[C@H](OC(C)=O)[C@@H](OC(C)=O)[C@@H]1OC(C)=O | – | 373 µM |
| CCOC(=O)COC(=O)[C@]12CC[C@@H](C)[C@H](C)[C@H]1C1=CC[C@@H]3[C@@]4(C)C[C@@H](O)[C@H](O)C(C)(C)[C@@H]4CC[C@@]3(C)[C@]1(C)CC2 | – | 102 µM |
| CCCCOC(=O)[C@]12CC[C@@H](C)[C@H](C)[C@H]1C1=CC[C@@H]3[C@@]4(C)C[C@@H](O)[C@H](O)C(C)(C)[C@@H]4CC[C@@]3(C)[C@]1(C)CC2 | – | 92.1 µM |
| Cc1ccc(S(=O)(=O)O[C@@H]2C[C@]3(C)[C@H]4CC=C5[C@@H]6[C@@H](C)[C@H](C)CC[C@]6(C(=O)OCc6ccccc6)CC[C@@]5(C)[C@]4(C)CC[C@H]3C(C)(C)[C@H]2O)cc1 | – | 444 µM |
| C[C@H]1[C@H](C)CC[C@]2(C(=O)O)CC[C@]3(C)C(=CC[C@@H]4[C@@]5(C)C[C@@H](OC(=O)c6ccccc6)[C@H](O)C(C)(C)[C@@H]5CC[C@]43C)[C@H]12 | – | 5.1 µM |
| C[C@H]1[C@H](C)CC[C@]2(C(=O)OCc3ccccc3)CC[C@]3(C)C(=CC[C@@H]4[C@@]5(C)C[C@@H](OC(=O)CCC(=O)O)[C@H](OC(=O)CCC(=O)O)C(C)(C)[C@@H]5CC[C@]43C)[C@H]12 | – | 722 µM |
| C[C@H]1[C@H](C)CC[C@]2(C(=O)OCc3ccccc3)CC[C@]3(C)C(=CC[C@@H]4[C@@]5(C)C[C@@H](O)[C@@H](O)C(C)(C)[C@@H]5CC[C@]43C)[C@H]12 | – | 324 µM |
